High-throughput results deposited in PubChem by The Scripps Research Institute Molecular Screening Center.
Hits are enriched below; roughly 1.6% of the tested compounds scored in any of these assays.
GALR2 ag: agonists of human galanin receptor 2 (GALR2). 140,000 compounds, 0.48% hits. AID 803. O43603. activation, % (no concentration beside the values). GALR2-expressing cells, agonist activation read-out; in the data active means activation above about 5%, passing the limit was not always enough;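 further: 0% = vehicle buffer wells and 100% = reference agonist at full effect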
Target sequence (O43603 whole entry, looked up): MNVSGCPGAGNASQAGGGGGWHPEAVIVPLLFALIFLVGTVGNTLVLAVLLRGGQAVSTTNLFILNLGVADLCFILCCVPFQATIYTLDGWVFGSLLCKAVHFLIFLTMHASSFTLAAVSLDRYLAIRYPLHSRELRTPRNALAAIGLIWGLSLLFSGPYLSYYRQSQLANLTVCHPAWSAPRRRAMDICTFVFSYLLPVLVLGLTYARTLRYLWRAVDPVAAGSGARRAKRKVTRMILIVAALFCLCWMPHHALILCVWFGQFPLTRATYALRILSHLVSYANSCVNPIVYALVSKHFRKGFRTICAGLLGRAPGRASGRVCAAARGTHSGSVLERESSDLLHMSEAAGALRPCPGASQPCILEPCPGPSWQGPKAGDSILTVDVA
HIV Rev-RRE inh: disrupts HIV-1 Rev binding to RRE RNA; P05866; Rev peptide-RRE RNA binding, FRET; inhibition, % at 8 µM; 97,000 compounds, 0.79% hits; AID 704;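 active means inhibition above the screen-wide mean plus 3 SD, cut at about 35% in these data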;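 further: 0% = median DMSO wells and 100% = median Neomycin B control wells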
Target sequence (P05866 whole entry, looked up): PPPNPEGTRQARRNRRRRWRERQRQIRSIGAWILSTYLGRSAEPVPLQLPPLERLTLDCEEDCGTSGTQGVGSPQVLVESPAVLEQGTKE
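Probe or stimulus: fluorescein-Rev peptide as binding partner; assay system: Cy5-tagged RRE RNA duplex with fluorescein-tagged Rev peptide; timing: 5 min compound–RNA preincubation, then 15 min with peptide, 25 °C; medium: HEPES pH 7.5 buffer with KCl, MgCl2, NaCl and EDTA; signal: fluorescein-to-Cy5 FRET, 480 nm excitation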
S1P2 agonist: activates the human S1P2 receptor | S1P2-expressing cell line, agonist reporter read-out | activation, % at 4.5 µM | 97,000 compounds, 0.46% hits | O95136; in the data active means activation above about 16%;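 further: 0% = vehicle low control and 100% = maximal reference agonist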
GALR2 blocker: antagonists of human galanin receptor 2 (GALR2); inhibition, % at 4 µM; 140,000 compounds, 0.39% hits; O43603; AID 828; GALR2-expressing cells, antagonist mode; in the data active means inhibition above about 27%;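 further: cells stimulated with galanin 1-16 at roughly its EC80; 0% = agonist challenge control and 100% = basal control without agonist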
S1P2 antag: antagonists of human S1P2 receptor; O95136; 97,000 compounds, 0.21% hits; AID 736; inhibition, % at 5 µM; cell-based S1P2 antagonist assay, inhibition at 5 uM; in the data active means inhibition above about 45%;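 further: CRE beta-lactamase reporter cells expressing human S1P2 stimulated with S1P; 0% = agonist at EC80 alone and 100% = agonist plus reference antagonist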
An asterisk follows results filed as active; . = no result shown; [ ] = another dose, or the depositor's remark.

SMILES | GALR2 ag | HIV Rev-RRE inh | S1P2 agonist | GALR2 blocker | S1P2 antag
CCC(=O)Nc1cc(C)c(NC(=O)CCc2ccccc2)cn1 | 0.3 | 37.8* | -4.2 | 3.7 | 0.4
N#CC(c1nc2ccccc2nc1N1CCCC1)S(=O)(=O)c1cccs1 (stereo unspecified) | -0.7 | 42.4* | -1.2 | -1.4 | -34.0
CCOC(=O)c1sc(C)c2c1NC1(CCCCC1)NC2=O | 18.8* | 5.5 | 16.6* | -2.0 | -44.7
CC1=CC2=C(OC1N(C)C)c1cccc3cccc(c13)C2=O (stereo unspecified) | -0.5 | 48.2* | -7.0 | -0.7 | 12.6
CN1C=CC2=C(C#N)C(N)C(C#N)(C#N)C(c3ccccc3)C2C1 (stereo unspecified) | 2.8 | 64.3* | 0.3 | -7.8 | 10.4
O=c1cc(Cl)[nH]c(=O)n1CCNc1ncc(C(F)(F)F)cc1Cl | -1.6 | 52.0* | -1.7 | -2.3 | -20.3
COC(=O)C1CCN(C(=O)COC(=O)CC(NC(C)=O)c2ccccc2)CC1 (stereo unspecified) | -1.3 | 6.4 | -0.5 | 0.6 | -3.8
COc1cc2c(cc1OC)-c1cc(NC3CCCC3)nc(=O)n1CC2 | -0.3 | 7.3 | 24.3* | -7.1 | -35.0
CCOC(=O)C1=C(CSc2nc(-c3ccccc3)ccc2C#N)OC(N)=C(C#N)C1c1ccccc1 (stereo unspecified) | -1.3 | 27.5 | -4.7 | 16.7 | -3.5
COc1cc(C2NC(=S)NC(O)(C(F)(F)F)C2C(=O)c2cccs2)cc(OC)c1O (stereo unspecified) | 0.9 | . | . | 10.1 | .
CC(=O)c1cc(NC(=O)c2ccc(C)cc2)c(=O)oc1/C=C/N(C)C | -2.6 | 122.3*[fluorescence artefact?] | -8.9 | -10.8 | 3.0
CC(=O)c1cc2c(cc1NC(=O)c1cc(C)nn1-c1ccccc1)OCO2 | 14.8* | . | . | 9.2 | .
COCCCNC(=S)NC1CCCCC1 | -2.0 | . | . | -6.0 | .
COc1cc(NC(=O)COC(=O)CSc2cc(C)ccc2C)c(C)cc1[N+](=O)[O-] | -0.6 | . | . | -10.5 | .
O=C(Cc1ccccc1)NC(=S)Nc1cccc(C(F)(F)F)c1 | 1.4 | 8.8 | -2.1 | -13.6 | 8.2
CCCC1=NN2C(=N)/C(=C\c3ccc(SCc4ccco4)o3)C(=O)N=C2S1 | -0.7 | 36.1* | -5.2 | -8.9 | -20.7
CCn1c2ccccc2c2cc(Nc3cc(C)nc4ncnn34)ccc21 | 2.7 | . | . | 34.2* | .
Cc1ccc2nc(N/N=C\c3ccc([N+](=O)[O-])o3)nc(-c3ccccc3)c2c1 | -1.5 | 57.8* | -4.6 | 11.3 | 10.2
CCOC(=O)C1=C(O)/C(=C/c2ccc(-c3ccccc3C(=O)O)o2)SC1=Nc1ccc(OC)cc1 | -3.7 | 89.4*[fluorescence artefact?] | -7.4 | 10.1 | 2.0
COc1ccc(OC)c(NC(=O)c2cn(C)c(=O)c3cc(OC)c(OC)cc23)c1 | 0.1 | -1.4 | 33.0* | -1.2 | -62.0
O=C(Cn1ncc(Cl)c(Cl)c1=O)c1ccc(Cl)cc1 | -1.2 | 6.3 | -6.5 | 22.3 | 43.1
COc1ccc(Oc2ccc(/C=C/C(=O)c3cccc(OC)c3)cc2[N+](=O)[O-])cc1 | -2.4 | . | . | -4.3 | .
CCN1CCN(c2nc(N)c([N+](=O)[O-])c(Nc3cccc(C)c3)n2)CC1 | 1.3 | . | . | -0.8 | .
O=C(N/N=C/c1ccc(-c2ccccc2[N+](=O)[O-])o1)c1cncc(Br)c1 | -1.1 | . | . | 20.1 | .
CCc1cccc(Nc2cc(C)nc3ncnn23)c1 | -0.4 | . | . | 5.0 | .
SMILES | GALR2 ag | HIV Rev-RRE inh | S1P2 agonist | GALR2 blocker | S1P2 antag
COC(=O)c1cc2c(C)cc3ccc(C)cn3c-2c1C(=O)OC | 1.4 | 36.5* | -5.8 | 17.9 | -24.9
CON/C=C(\C=Nc1ccc(C(F)(F)F)cc1)c1ncc(C(F)(F)F)cc1Cl | -2.0 | 8.2 | -3.3 | 10.3 | 9.8
Cc1ccccc1-n1c(SCC(=O)Nc2ccccc2)nc2nc3c(cc2c1=O)CCCC3 | 1.1 | . | . | -4.9 | .
COc1ccc(CNC(=O)C(C#N)c2nc3ccccc3nc2N2CCCC2)cc1 (stereo unspecified) | 0.2 | 35.9* | -0.1 | 7.2 | 2.9
CCOC(=O)Cc1csc(NC(=O)c2ccc3c(c2)OCO3)n1 | -0.9 | -1.0 | -8.5 | 4.4 | 14.3
COC(=O)c1ccc(NC(=O)COc2ccc(C3C(C#N)=C(N)Oc4c3ccc3ccccc43)cc2OC)cc1 (stereo unspecified) | -0.8 | -6.7 | -6.8 | 11.1 | 62.9*
O=[N+]([O-])c1c(NCc2ccccc2)cc(N2CCc3ccccc3C2)c2nonc12 | -1.7 | . | . | 8.4 | .
O=C(COC(=O)Cc1ccsc1)NC1CCCCCC1 | -2.7 | 3.8 | -6.7 | -12.4 | 13.8
Cc1ccc2nc3c(cc(C(N)=S)c(=N)n3CCCOC(C)C)c(=O)n2c1 | 2.9 | 59.1* | -0.3 | -17.1 | -2.7
CCC(C)N1C(=O)/C(=C/c2c(NCCCOC(C)C)nc3c(C)cccn3c2=O)SC1=S (stereo unspecified) | -0.9 | 126.1*[fluorescence artefact?] | -8.0 | -0.8 | 23.0
CCCN1C(=O)/C(=C/c2c(NCCCOC(C)C)nc3c(C)cccn3c2=O)SC1=S | -2.6 | 93.7*[fluorescence artefact?] | -3.4 | 14.6 | -8.8
Cc1ccc(SCCC(=O)Nc2ccc(Br)c(C)c2)cc1 | -0.5 | . | . | 5.0 | .
COc1ccc(C(=O)Nc2ccc(N3CCN(C(=O)C(C)C)CC3)cc2)cc1[N+](=O)[O-] | -0.8 | . | . | 6.6 | .
CCn1c(=O)cc(OCC(=O)Nc2cccnc2)c2ccccc21 | -1.3 | -3.6 | -1.1 | 1.8 | -9.0
CNc1ccc(/C=C/C(=O)c2cccc3ccccc23)cc1[N+](=O)[O-] | -2.1 | . | . | 0.4 | .
CCOC(=O)c1ccccc1NC(=O)c1cccs1 | 0.5 | 7.2 | -5.5 | -1.9 | 0.4
COc1ccc(CCn2c(N)c(C#N)c3nc4ccccc4nc32)cc1OC | 0.7 | 18.8 | 2.1 | -7.2 | 1.0
Cc1cc(C(=O)c2ccc(C(C)(C)C)cc2)c(NC(=O)CCl)s1 | 1.0 | . | . | -3.5 | .
COc1ccc(C(=O)Nc2cc(C(C)=O)c(/C=C/N(C)C)oc2=O)cc1 | -1.7 | 121.8*[fluorescence artefact?] | -1.1 | 4.0 | 14.2
CCNC(=S)SCCOc1ccc(C)cc1 | -0.9 | . | . | -3.5 | .
Cc1ccc(CCNC(=O)c2ccc(CS(=O)(=O)Cc3ccccc3F)o2)cc1 | 0.3 | 11.1 | -4.5 | -14.3 | 15.0
O=[N+]([O-])c1c(NCCCO)cc(Sc2ccc(Cl)cc2)c2nonc12 | 5.0* | . | . | 8.5 | .
COc1ccc2c(CSc3nc4nc(C)cc(C)n4n3)cc(=O)oc2c1 | 1.0 | 3.7 | 17.2* | -24.1 | -25.3
COc1ccc(-c2cnnn2-c2ccc(NC(=O)c3ccc(S(=O)(=O)N4CCCCC4)cc3)cc2)cc1OC | 3.5 | . | . | 3.5 | .
CN(Cc1ccccc1)c1nc(N)c([N+](=O)[O-])c(Nc2cccc(F)c2)n1 | -4.2 | 22.0 | 22.3* | 0.7 | -59.9
SMILES | GALR2 ag | HIV Rev-RRE inh | S1P2 agonist | GALR2 blocker | S1P2 antag
CC(C)CNC1=C(C(=S)Nc2ccccc2)C(=O)CC(C)(C)C1 | -0.4 | . | . | -1.2 | .
CCOC(=O)Cc1csc(NC(=O)c2sc3nc4ccc(CC)cc4cc3c2N)n1 | -0.5 | 85.2*[fluorescence artefact?] | -8.2 | 3.5 | 0.4
Nc1nnc(SCC(=O)c2ccccc2)s1 | -1.8 | 4.6 | -5.0 | -0.1 | -11.4
COc1ccc(C2C3=C(CCCC3=O)Nc3nc(-c4cc(OC)c(OC)c(OC)c4)nn32)cc1OC (stereo unspecified) | -0.1 | 9.7 | 6.0 | -0.3 | -7.7
CCOC(=O)N1CCN(CC(=O)Nc2ccc(Oc3ccccc3)cc2)CC1 | -2.8 | 19.1 | -11.2 | 4.8 | 1.3
O=C1c2cnc3nc(SCc4ccc(Cl)cc4)nn3c2CC2c3ccccc3CCN12 (stereo unspecified) | 3.6 | -0.4 | 21.5* | 8.5 | -18.2
Cc1ccc(NC(=S)NN(C)c2cc(C)nc(C)n2)cc1 | 0.9 | . | . | -11.5 | .
